Assay outcomes as filed in PubChem BioAssay.
RAD54 branch: inhibitors of human RAD54 branch migration, primary screen, biochemical, fluorescence, single point; AID 602329, 2012; RAD54 Holliday junction branch migration, FAM/BHQ fluorescence; DNA repair and recombination protein RAD54-like (Homo sapiens), Q92698; 360,000 tested, 0.14% active; inhibition, % at 10.4 µM;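 active = mean normalized replicate activity at least 40 and at least half of replicates scoring 40 or more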;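 note: 0% = median of neutral control wells and 100% = median of positive control wells; inhibitors cause a drop in the FAM fluorescence signal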
RAD52 anneal inh: RAD52 DNA annealing inhibitors, primary screen, biochemical, FRET, single point, set 2. AID 651710, 2012. DNA repair protein RAD52 homolog (Homo sapiens), P43351. recombinant RAD52 DNA annealing, FRET fluorescence. 360,000 tested, 0.46% active. inhibition, % at 18.7 µM;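 active = every replicate showing at least 50% inhibition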
CAL PDZ FP-1: untagged CAL PDZ binding inhibitors, primary screen, biochemical, fluorescence polarization, HTS | 300,000 tested, 0.92% active | AID 602252, 2012 | inhibition, % at 24.9 µM | purified CAL PDZ, TMR-peptide fluorescence polarization, 1 h | Golgi-associated PDZ and coiled-coil motif-containing protein (Homo sapiens), Q9HD26;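 active = mean inhibition of at least 30% with at least half of replicates also reaching 30%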;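 note: 0% = DMSO neutral control and 100% = excess unlabeled competitor peptide PRC23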
ERp5 inh: inhibitors of ERp5-driven insulin aggregation, primary screen, biochemical, turbidity, absorbance 650 nm, single point; inhibition, % at 9.99 µM; 90 min; 350,000 tested, 0.05% active;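 active = mean replicate inhibition above about 25%, with every replicate also reaching it, limit read from the data, passing the limit was not always enough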
Target sequence (Q15084 whole entry, looked up): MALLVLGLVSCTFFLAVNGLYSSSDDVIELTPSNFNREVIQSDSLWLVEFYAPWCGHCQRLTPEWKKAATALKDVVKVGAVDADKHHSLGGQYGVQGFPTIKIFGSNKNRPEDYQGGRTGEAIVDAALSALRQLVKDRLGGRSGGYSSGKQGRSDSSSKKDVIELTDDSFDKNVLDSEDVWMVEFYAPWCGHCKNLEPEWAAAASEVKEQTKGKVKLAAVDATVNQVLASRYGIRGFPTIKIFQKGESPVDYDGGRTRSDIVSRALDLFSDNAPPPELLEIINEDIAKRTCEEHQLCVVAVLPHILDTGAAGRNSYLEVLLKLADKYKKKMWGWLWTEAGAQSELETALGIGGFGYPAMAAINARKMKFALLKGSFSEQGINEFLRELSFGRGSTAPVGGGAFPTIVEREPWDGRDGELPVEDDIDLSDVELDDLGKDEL
PDI turbidity: inhibitors of human PDI, primary screen, biochemical, turbidity, single point, plate reader | Protein disulfide-isomerase (Homo sapiens), P07237 | PDI insulin aggregation turbidity, A650, 90 min | inhibition, % at 10 µM | 350,000 tested, 0.052% active | AID 588391, 2011;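 active = mean inhibition across replicates of 30% or more, whatever share of single replicates reach that level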
CAL PDZ FP-2: CAL PDZ peptide-binding inhibitors, primary screen, biochemical, fluorescence polarization, Cer-tagged CAL PDZ, HTS | Golgi-associated PDZ and coiled-coil motif-containing protein (Homo sapiens), Q9HD26 | purified CAL PDZ, TMR-peptide fluorescence polarization, 1 h | inhibition, % at 20 µM | 330,000 tested, 0.02% active | AID 504414, 2011;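 active = highest replicate inhibition of at least 40%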;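 note: plate controls were DMSO neutral control wells for no effect and unlabeled competitor peptide control wells for full effect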
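material = purified tagged CAL PDZ domain construct (CerCALP) | buffer or medium = sodium phosphate/NaCl buffer pH 7.4 with TCEP, IgG, Thesit | reagent = TMR-labelled reporter peptide T*-PRC34 bound in PDZ groove | incubation = 1 h room-temperature incubation prior to read | measured by = fluorescence polarization (mP) | evaluation = percent inhibition from loss of millipolarization | control set = unlabelled peptide and DMSO controls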
Numbers without * were called inactive; . = not tested or not shown; + = active, no number; ! = repeats disagree. A selection: hits, their analogues and other compounds. The true share with any hit is near 1%.

SMILES	RAD54 branch	RAD52 anneal inh	CAL PDZ FP-1	ERp5 inh	PDI turbidity	CAL PDZ FP-2
CC1CCCC(NC(=O)CCNC(=O)c2ccc(Cl)cc2)C1C (centres undefined)	.	-7.3	-3.7	-1.8	-8.8	-2.8
O=C(NCc1ccccc1)[C@H]1N[C@H]2c3cccc(=O)n3C[C@H]2[C@@H]1CO	-6.5	1.3	.	0.4	.	.
COc1ccc(/C=N/NC(=O)c2ccc(CN3C(=O)c4cccc5cccc3c45)cc2)cc1O	.	-19.4	76.7*	-5.4	1.7	-0.7
O=C(NNS(=O)(=O)c1ccccc1[N+](=O)[O-])c1cccc(Br)c1	1.2	-4.5	51.1*	0.8	2.3	-0.9
O=C(NC1CCCN(c2ccc(C(F)(F)F)cn2)C1)c1cc(Cl)ccc1F (centres undefined)	3.2	-1.3	-7.6	1.6	1.4	-0.4
C/C=C/c1cnc2c(c1)C(=O)N([C@H](C)CO)C[C@@H](C)[C@@H](CN(C)C(=O)Cc1ccccc1)O2	0.3	21.9	.	-5.4	.	.
COc1ccc(CN(C)C(=O)CNC(=O)CNC(=O)c2ccc(Cl)cc2Cl)cc1F	8.3	-10.1	+	4.7	6.0	-1.1
O=C1OC(CCl)CN1Cc1c(Cl)cccc1Cl (centres undefined)	.	-14.1	2.3	3.9	-2.3	-1.4
Cc1cc(Br)cc(Cl)c1OC(=O)c1ccncc1	3.0	-5.9	47.2*	-0.8	-14.1	-1.9
COc1ccc(CCNC(=O)CCn2c(=O)[nH]c3cc(OC)c(OC)cc3c2=O)cc1OC	10.9	.	40.2*	.	-9.7	-0.9
O=C(COC(=O)C(CO)NS(=O)(=O)c1ccc(Br)cc1)Nc1ccc2c(c1)OCCO2 (centres undefined)	9.6	-19.9	46.6*	6.3	-2.9	0.4
O=C(C1CCCC1)N1CC2(C1)[C@H](c1ccccc1)[C@H](CO)N2CC1CCCC1	.	-67.3	.	-1.1	.	.
Cc1ccsc1CN(C)C(=O)C1CCC(=O)N(CCc2cccc(F)c2)C1 (centres undefined)	-5.7	-8.9	-1.7	6.3	-6.3	0.4
CC(C)NC(=O)COc1coc(CN2CCN(c3ccccc3F)CC2)cc1=O	-0.4	-15.4	60.3*	-9.2	-0.2	-1.0
CCCNC(=O)C[C@H]1C[C@@H]2c3cc(NC(=O)CC4CC4)ccc3O[C@@H]2[C@@H](CO)O1	-11.5	-4.6	.	61.7*	.	.
Oc1ccc(C=NNC(=S)Nc2ccc(F)cc2)c(O)c1	-0.5	-39.2	31.8*	-0.5	-11.6	-0.1
C[C@H]1CN([C@@H](C)CO)C(=O)c2cccc(NS(=O)(=O)c3ccc(Cl)cc3)c2O[C@H]1CN(C)S(=O)(=O)c1cccs1	-5.0	-17.9	.	1.6	.	.
N#C[C@@H]1[C@@H](c2ccccc2-c2ccccc2F)[C@H](CO)N1C(=O)C1CCOCC1	.	1.7	.	3.9	.	.
O=C(NCC[C@@H]1CC[C@@H](NC(=O)c2cnccn2)[C@@H](CO)O1)Nc1ccc(F)cc1	-9.1	9.4	.	3.1	.	.
O=C(CCCCl)Nc1nc(-c2ccc3c(c2)OCCO3)cs1	-4.0	-9.0	7.2	1.1	-8.1	-1.6
O=C1NC(=O)/C(=C\c2cn(Cc3ccccc3F)c3ccccc23)N1	-2.7	-46.8	59.1*	2.8	-2.9	-0.2
O=c1cc(NCCO)c2ccccc2o1	0.0	.	-20.0	.	17.2	0.5
COc1cc(OC)cc(C(=O)NC(C(=O)Nc2ccc(N3CCOCC3)cc2)C(C)C)c1 (centres undefined)	22.5	-8.4	1.2	-1.1	10.4	-2.6
O=C(COc1ccccc1)NCc1n[nH]c(=S)n1-c1ccccc1	.	-26.2	-4.1	2.7	7.1	-1.1
Cc1[nH]nc(NCCO)c1[N+](=O)[O-]	-0.9	-6.8	30.9*	-3.2	-3.4	4.5
SMILES	RAD54 branch	RAD52 anneal inh	CAL PDZ FP-1	ERp5 inh	PDI turbidity	CAL PDZ FP-2
O=C(O)CCCC(=O)Nc1ccc(N2CCCC2)cc1	4.8	.	92.6*	.	3.5	.
CCN1CCN(C(c2cccnc2)c2c(NC(=O)c3ccco3)sc(C)c2C)CC1 (centres undefined)	-5.0	-11.2	46.0*	-18.5	6.2	0.1
CN(C)C(=O)c1cccc(-c2ccc(C3[C@H]4CNC[C@@H]3N4Cc3cccc(C(F)(F)F)c3)cc2)c1 (some centres undefined)	.	7.0	.	7.4	.	.
CC=Cc1ccc2n(c1=O)C[C@H]1[C@H](CO)[C@@H](C(=O)NC3CCCC3)N(CCC)[C@@H]21 (mixture of isomers)	.	92.0*	.	-2.2	.	.
O=C(c1cccnc1)N1C[C@H]2[C@@H](c3ccccc31)[C@H](CO)N2CC1CCCC1	-0.2	-1.6	.	-2.0	.	.
Cc1ccc(CNc2ncnc3[nH]ncc23)cc1	3.2	-4.9	62.2*	-4.7	-1.3	5.3
Fc1cccc2sc(N3CCOCC3)nc12	10.1	.	-0.7	.	-6.8	-2.8
COc1ccc(/C=C(\C#N)C(=O)NCC(c2ccc(F)cc2)N2CCOCC2)cc1 (centres undefined)	1.9	-18.2	77.5*	3.5	1.2	0.2
Fc1cccc(Cc2noc(CN3CCSCC3)n2)c1	.	-13.6	57.4*	-2.9	-3.2	-1.0
CO[C@H]1CN(C)C(=O)c2ccc(NC(=O)C3CC3)cc2OC[C@H](C)N(C(=O)Cc2ccccn2)C[C@@H]1C	4.8	0.7	.	1.1	.	.
CCN(CC)S(=O)(=O)c1ccc(N2CCOCC2)c(NC(=O)c2cc([N+](=O)[O-])ccc2Cl)c1	.	-30.3	40.1*	0.9	-0.6	-0.9
Cc1cccc(-c2nc(NCCN(C)C)c3ccccc3n2)c1	38.0	16.1	.	3.0	4.2	.
COc1cccc(C2(O)CCN(C(=O)c3cccs3)CC2)c1	1.5	9.7	-17.7	15.3	-15.4	.
CN1C(=O)/C(=C/c2ccccc2OCc2cccc(F)c2)N(C)C1=S	0.3	.	-2.3	.	-6.3	-2.5
COCCCNC1CS(=O)(=O)CC1O (centres undefined)	-1.9	-6.9	72.5*	4.1	1.5	7.6
